Eleven compounds from article PMC11796557 (RSC Advances, 2025) can be followed below.

Holding throughout (type): cell-based
In test [1] the test system is normal fibroblasts. Put plainly: MTT cytotoxicity assay, normal fibroblasts. The settings on record: Fibroblast, 48 h, read-out: IC50 Fibroblasts. The gist of the method: (§1)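 Cells kept in DMEM with 10% FBS, 1% penicillin–streptomycin and 1% L-glutamine at 37 °C, 5% CO₂. They were seeded at 10 000 per well and attached for 24 h, then exposed to varying concentrations (from a 10 mM DMSO stock) for 48 h. MTT (5 mg mL⁻¹) was added for 4 h, formazan dissolved in DMSO, and A570 read. IC50 was calculated. DMSO served as vehicle control and cisplatin or doxorubicin as positive control. Values are mean ± SD of three independent experiments (n = 9).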
Background: Tetrazolium dyes change colour on reduction, which living cells bring about.

For test [2], the system named is HCT116 (colon carcinoma). The experiment in a line: MTT anticancer activity. The settings on record: Homo sapiens, HCT-116, 48 h, read-out: IC50 HCT116. The gist of the method: as §1
Test [3] relates to PC3 (prostate carcinoma). Put plainly: MTT anticancer activity. The note with it: Homo sapiens, 48 h, read-out: IC50 PC3. In a few lines: as §1
Test [4] deals with MCF-7 (breast carcinoma). The experiment in a line: MTT anticancer activity. The note with it: Homo sapiens, MCF7, 48 h, read-out: IC50 MCF-7. The gist of the method:
as §1

Test [5] concerns A549 (lung carcinoma). Put plainly: MTT anticancer activity. The note with it: Homo sapiens, A549, 48 h, read-out: IC50 A549. In a few lines:
as §1

`O=C1CCCc2c1c(O)cc(=O)n2-c1ccccc1` [Compound 3a, 4-Hydroxy-1-phenyl-7,8-dihydroquinoline-2,5(1H,6H)-dione]: the IC50 in test [1] is > 500 µM; in test [2], 148 µM; in test [3] it was 151 µM; in test [4] it was 189 µM; in test [5], 189 µM.

For the compound `Cc1ccc(-n2c3c(c(O)cc2=O)C(=O)CCC3)cc1` [Compound 3b, 4-Hydroxy-1-(p-tolyl)-7,8-dihydroquinoline-2,5(1H,6H)-dione], the IC50 in test [1] is > 500 µM; in test [2], 162 µM; in test [3] it was 239 µM; in test [4], 213 µM; in test [5], 159 µM.

For the compound `O=C1CCCc2c1c(O)cc(=O)n2-c1ccc(Cl)cc1` [Compound 3c, 1-(4-Chlorophenyl)-4-hydroxy-7,8-dihydroquinoline-2,5(1H,6H)-dione], the IC50 in test [1] was > 500 µM; in test [2], 139 µM; in test [3], 251 µM; in test [4], 261 µM; in test [5] it was 257 µM.

As for `O=C1CCCc2c1c(O)cc(=O)n2-c1ccc(F)cc1` [Compound 3d, 1-(4-Fluorophenyl)-4-hydroxy-7,8-dihydroquinoline-2,5(1H,6H)-dione], the IC50 was > 500 µM in test [1]; 46.5 µM in test [2]; 65.9 µM in test [3]; 34.2 µM in test [4]; 98.5 µM in test [5].

For `COc1ccccc1-n1c2c(c(O)cc1=O)C(=O)CCC2` [Compound 3e, 4-Hydroxy-1-(2-methoxyphenyl)-7,8-dihydroquinoline-2,5(1H,6H)-dione], the IC50 in test [1] is > 500 µM; in test [2], 29.5 µM; in test [3], 45 µM; in test [4], 62.6 µM; in test [5], 67 µM.

As to `CC1(C)CC(=O)c2c(O)cc(=O)n(-c3ccccc3)c2C1` [Compound 3f, 4-Hydroxy-7,7-dimethyl-1-phenyl-7,8-dihydroquinoline-2,5(1H,6H)-dione], the IC50 in test [1] is > 500 µM; in test [2] it was 118 µM; in test [3], 95.5 µM; in test [4], 70.6 µM; in test [5], 127 µM.

Take `CC1(C)CC(=O)c2c(O)cc(=O)n(Cc3ccccc3)c2C1` [Compound 3g, 1-Benzyl-4-hydroxy-7,7-dimethyl-7,8-dihydroquinoline-2,5(1H,6H)-dione]: the IC50 in test [1] is > 500 µM; in test [2], 18.4 µM; in test [3] it was 29.1 µM; in test [4] it was 26.9 µM; in test [5] it was 32.4 µM.

Take `CC1(C)CC(=O)c2c(O)cc(=O)n(-c3ccc(F)cc3)c2C1` [Compound 3h, 1-(4-Fluorophenyl)-4-hydroxy-7,7-dimethyl-7,8-dihydroquinoline-2,5(1H,6H)-dione]: the IC50 in test [1] was > 500 µM; in test [2], 28.9 µM; in test [3], 29.3 µM; in test [4] it was 32.4 µM; in test [5], 87.9 µM.

Turning to `COc1ccc(-n2c3c(c(O)cc2=O)C(=O)CC(C)(C)C3)cc1` [Compound 3i, 4-Hydroxy-1-(4-methoxyphenyl)-7,7-dimethyl-7,8-dihydroquinoline-2,5(1H,6H)-dione], the half-inhibitory concentration (IC50) is > 500 µM in test [1]; 33.4 µM in test [2]; 34.1 µM in test [3]; 50.1 µM in test [4]; 73 µM in test [5].

As for `COc1ccccc1-n1c2c(c(O)cc1=O)C(=O)CC(C)(C)C2` [Compound 3j, 4-Hydroxy-1-(2-methoxyphenyl)-7,7-dimethyl-7,8-dihydroquinoline-2,5(1H,6H)-dione], the IC50 in test [1] was > 500 µM; in test [2], 38.2 µM; in test [3], 43.6 µM; in test [4] it was 81.4 µM; in test [5] it was 78.8 µM.

As for `COc1cccc2c1C(=O)c1c(O)c3c(c(O)c1C2=O)C[C@@](O)(C(=O)CO)C[C@@H]3O[C@H]1C[C@H](N)[C@H](O)[C@H](C)O1` [Doxorubicin, reference compound], the IC50 in test [2] is 5.8 µM; in test [4], 2.3 µM.

What is called IC50 is the concentration that inhibits the measured activity by half.
